Laboratory results: paper PMC4367188 (ACS Chemical Neuroscience, 2015)

Columns and labels:
[1] = biological target: Neuropeptide Y Y2 (Homo sapiens, UniProt P49146); experiment: Lead Profiling Screen radioligand binding
[2] = biological target: Adenosine A1 (Homo sapiens, UniProt P30542); experiment: Lead Profiling Screen radioligand binding
[3] = tested on: GABAA, Muscimol, Central; experiment: Lead Profiling Screen radioligand binding; conditions: 10 μM ML352
[4] = biological target: Epidermal Growth Factor (EGF) (Homo sapiens, UniProt P00533); experiment: Lead Profiling Screen radioligand binding
[5] = tested on: Imidazoline I2, Central; experiment: Lead Profiling Screen radioligand binding; conditions: 10 μM ML352
[6] = biological target: Histamine, H3 (Homo sapiens, UniProt Q9Y5N1); experiment: Lead Profiling Screen radioligand binding
Sequence of Histamine, H3 (Q9Y5N1 whole entry): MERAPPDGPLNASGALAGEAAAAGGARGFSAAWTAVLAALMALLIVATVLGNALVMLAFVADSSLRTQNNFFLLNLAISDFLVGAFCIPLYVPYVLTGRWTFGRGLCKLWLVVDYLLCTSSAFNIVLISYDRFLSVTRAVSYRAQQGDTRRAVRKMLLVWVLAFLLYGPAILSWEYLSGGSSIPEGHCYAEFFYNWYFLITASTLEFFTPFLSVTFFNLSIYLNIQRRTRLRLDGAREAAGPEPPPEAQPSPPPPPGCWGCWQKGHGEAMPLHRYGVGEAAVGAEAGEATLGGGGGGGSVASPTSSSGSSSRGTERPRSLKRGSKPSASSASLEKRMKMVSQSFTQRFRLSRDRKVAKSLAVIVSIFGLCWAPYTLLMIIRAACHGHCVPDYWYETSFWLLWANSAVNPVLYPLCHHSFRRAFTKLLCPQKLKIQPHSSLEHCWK

[7] = tested on: nontransfected HEK 293 cells; experiment: [3H]choline accumulation in nontransfected HEK 293 cells; format: cell-based, human; conditions: 5 μM ML352; data not shown
[8] = biological target: Leukotriene, Cysteinyl CysLT1 (Homo sapiens, UniProt Q9Y271); experiment: Lead Profiling Screen radioligand binding
Sequence of Leukotriene, Cysteinyl CysLT1 (Q9Y271 whole entry): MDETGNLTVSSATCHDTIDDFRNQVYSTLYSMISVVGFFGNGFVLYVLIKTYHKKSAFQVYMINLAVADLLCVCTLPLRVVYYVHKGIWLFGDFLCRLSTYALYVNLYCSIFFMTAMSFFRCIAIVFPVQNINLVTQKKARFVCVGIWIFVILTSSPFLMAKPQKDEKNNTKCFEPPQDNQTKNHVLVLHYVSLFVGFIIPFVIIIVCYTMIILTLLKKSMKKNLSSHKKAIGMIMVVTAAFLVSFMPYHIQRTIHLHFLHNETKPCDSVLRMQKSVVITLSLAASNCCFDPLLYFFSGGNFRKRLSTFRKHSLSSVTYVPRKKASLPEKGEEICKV

[9] = biological target: Endothelin ETB (Homo sapiens, UniProt P24530); experiment: Lead Profiling Screen radioligand binding
Sequence of Endothelin ETB (P24530 27-442): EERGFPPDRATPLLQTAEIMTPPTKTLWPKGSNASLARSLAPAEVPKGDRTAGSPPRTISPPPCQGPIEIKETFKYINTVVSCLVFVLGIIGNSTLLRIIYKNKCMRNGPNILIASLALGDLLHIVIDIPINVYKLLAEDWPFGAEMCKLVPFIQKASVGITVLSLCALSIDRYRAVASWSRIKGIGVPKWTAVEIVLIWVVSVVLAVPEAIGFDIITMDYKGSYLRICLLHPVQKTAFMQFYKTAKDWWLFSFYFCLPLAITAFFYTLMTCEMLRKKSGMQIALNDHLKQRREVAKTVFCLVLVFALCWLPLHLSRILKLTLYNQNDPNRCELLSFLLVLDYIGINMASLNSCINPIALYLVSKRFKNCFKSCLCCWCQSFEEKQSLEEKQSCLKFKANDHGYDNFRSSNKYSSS

[10] = biological target: norepinephrine transporter (NET) (Homo sapiens, UniProt P23975); experiment: [3H]NE uptake in HEK293 hNET cells; format: cell-based; conditions: transfected HEK 293 cells
[11] = brain tissue distribution in Sprague-Dawley rats; format: in vivo; conditions: male, rat, brain/plasma, iv, 1 mg/kg
[12] = biological target: Dopamine D42 (Homo sapiens, UniProt P21917, DEL265-296); experiment: Lead Profiling Screen radioligand binding
[13] = tested on: Potassium Channel [KATP]; experiment: Lead Profiling Screen radioligand binding; conditions: 10 μM ML352
[14] = tested on: Glutamate, NMDA, Glycine; experiment: Lead Profiling Screen radioligand binding; conditions: 10 μM ML352
[15] = tested on: Rolipram; experiment: Lead Profiling Screen radioligand binding; conditions: 10 μM ML352
[16] = biological target: Calcium Channel N-Type (Rattus norvegicus, UniProt Q02294); experiment: Lead Profiling Screen radioligand binding
[17] = biological target: Muscarinic M2 (Homo sapiens, UniProt P08172); experiment: Lead Profiling Screen radioligand binding
[18] = biological target: Adrenergic α1D (Homo sapiens, UniProt P25100); experiment: Lead Profiling Screen radioligand binding
[19] = biological target: Adenosine A2A (Homo sapiens, UniProt P29274); experiment: Lead Profiling Screen radioligand binding
Sequence of Adenosine A2A (P29274 whole entry): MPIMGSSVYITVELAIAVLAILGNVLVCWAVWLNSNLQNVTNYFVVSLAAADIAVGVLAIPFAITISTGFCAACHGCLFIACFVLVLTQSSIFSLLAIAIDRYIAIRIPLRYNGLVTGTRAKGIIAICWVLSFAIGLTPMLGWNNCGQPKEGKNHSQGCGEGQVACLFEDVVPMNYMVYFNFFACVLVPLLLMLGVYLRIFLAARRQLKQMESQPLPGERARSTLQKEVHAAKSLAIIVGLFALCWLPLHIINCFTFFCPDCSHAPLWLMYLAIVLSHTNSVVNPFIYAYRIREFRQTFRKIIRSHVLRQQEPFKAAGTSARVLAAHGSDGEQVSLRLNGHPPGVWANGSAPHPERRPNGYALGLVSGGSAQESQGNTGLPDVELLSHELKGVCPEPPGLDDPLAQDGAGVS

[20] = biological target: P450 2C9 (Homo sapiens, UniProt P11712)
Sequence of P450 2C9 (P11712 whole entry): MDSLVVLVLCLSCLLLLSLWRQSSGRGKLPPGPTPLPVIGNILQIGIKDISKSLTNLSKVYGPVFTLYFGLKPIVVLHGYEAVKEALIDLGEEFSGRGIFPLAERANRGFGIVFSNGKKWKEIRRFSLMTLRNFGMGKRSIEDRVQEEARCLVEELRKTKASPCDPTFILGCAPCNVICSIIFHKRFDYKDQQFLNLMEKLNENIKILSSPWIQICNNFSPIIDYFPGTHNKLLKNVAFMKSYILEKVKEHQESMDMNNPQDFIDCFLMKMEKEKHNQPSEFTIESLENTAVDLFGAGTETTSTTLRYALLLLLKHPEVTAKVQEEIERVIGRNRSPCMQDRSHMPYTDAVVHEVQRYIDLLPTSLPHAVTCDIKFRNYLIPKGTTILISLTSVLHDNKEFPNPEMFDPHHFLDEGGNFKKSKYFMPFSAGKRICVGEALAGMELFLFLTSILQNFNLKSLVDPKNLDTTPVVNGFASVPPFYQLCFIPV

[21] = biological target: Cannabinoid CB1 (Homo sapiens, UniProt P21554); experiment: Lead Profiling Screen radioligand binding
Sequence of Cannabinoid CB1 (P21554 whole entry): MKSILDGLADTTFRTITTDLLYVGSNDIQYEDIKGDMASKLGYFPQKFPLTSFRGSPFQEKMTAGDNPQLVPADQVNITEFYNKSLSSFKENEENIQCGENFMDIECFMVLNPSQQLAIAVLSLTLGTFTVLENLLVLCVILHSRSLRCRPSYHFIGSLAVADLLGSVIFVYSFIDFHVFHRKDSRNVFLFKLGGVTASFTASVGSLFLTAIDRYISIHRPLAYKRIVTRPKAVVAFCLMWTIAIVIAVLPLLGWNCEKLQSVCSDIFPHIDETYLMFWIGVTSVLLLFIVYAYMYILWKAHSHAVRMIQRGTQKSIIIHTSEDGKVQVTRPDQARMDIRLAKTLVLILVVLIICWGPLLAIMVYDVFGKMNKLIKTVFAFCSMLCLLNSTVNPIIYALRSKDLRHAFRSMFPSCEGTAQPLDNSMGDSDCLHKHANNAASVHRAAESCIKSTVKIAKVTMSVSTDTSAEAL

[22] = biological target: Estrogen Erα (Homo sapiens, UniProt P03372); experiment: Lead Profiling Screen radioligand binding
Sequence of Estrogen Erα (P03372 whole entry): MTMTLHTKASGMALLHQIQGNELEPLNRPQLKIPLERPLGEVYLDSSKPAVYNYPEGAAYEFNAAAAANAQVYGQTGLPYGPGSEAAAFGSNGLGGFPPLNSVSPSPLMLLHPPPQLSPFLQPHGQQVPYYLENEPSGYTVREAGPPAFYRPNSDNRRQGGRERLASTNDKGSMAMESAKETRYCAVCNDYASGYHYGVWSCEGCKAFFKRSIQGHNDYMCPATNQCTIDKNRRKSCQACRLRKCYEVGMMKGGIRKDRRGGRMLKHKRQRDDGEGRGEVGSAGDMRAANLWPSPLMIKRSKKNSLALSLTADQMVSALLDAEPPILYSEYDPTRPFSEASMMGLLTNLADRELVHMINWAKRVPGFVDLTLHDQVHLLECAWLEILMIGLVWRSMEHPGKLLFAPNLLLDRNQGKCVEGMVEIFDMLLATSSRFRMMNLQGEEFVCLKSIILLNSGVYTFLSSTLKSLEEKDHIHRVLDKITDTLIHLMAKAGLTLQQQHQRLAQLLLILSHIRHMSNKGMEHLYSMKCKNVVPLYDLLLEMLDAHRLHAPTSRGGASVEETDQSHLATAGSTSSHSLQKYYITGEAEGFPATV

[23] = tested on: Glutamate, NMDA, Agonism; experiment: Lead Profiling Screen radioligand binding; conditions: 10 μM ML352
[24] = biological target: SERT (Mus musculus, UniProt Q60857); experiment: serotonin uptake in mouse forebrain synaptosomes; format: biochemical; conditions: 5 μM ML352
Sequence of SERT (Q60857 whole entry): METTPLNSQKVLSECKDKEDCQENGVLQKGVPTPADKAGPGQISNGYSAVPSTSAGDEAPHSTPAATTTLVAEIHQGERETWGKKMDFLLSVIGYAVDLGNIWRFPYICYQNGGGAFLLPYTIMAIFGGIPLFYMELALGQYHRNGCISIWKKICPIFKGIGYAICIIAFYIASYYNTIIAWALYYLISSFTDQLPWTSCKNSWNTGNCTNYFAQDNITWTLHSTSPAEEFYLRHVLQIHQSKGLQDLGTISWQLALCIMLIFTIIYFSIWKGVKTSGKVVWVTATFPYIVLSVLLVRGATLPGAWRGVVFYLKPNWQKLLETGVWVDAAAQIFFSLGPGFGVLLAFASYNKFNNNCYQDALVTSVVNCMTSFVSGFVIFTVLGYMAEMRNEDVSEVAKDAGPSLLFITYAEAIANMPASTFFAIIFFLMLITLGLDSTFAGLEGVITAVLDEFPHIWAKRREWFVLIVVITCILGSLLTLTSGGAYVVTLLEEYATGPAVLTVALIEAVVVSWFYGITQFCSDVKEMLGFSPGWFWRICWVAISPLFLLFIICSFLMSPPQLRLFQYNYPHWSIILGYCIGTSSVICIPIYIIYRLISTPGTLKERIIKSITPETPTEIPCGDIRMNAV
Method in brief: (§1)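 Crude P2 synaptosomes from forebrains of male C57BL/6J mice (8–10 weeks), taken after decapitation under urethane. Incubated 10 min at 37 °C in Krebs bicarbonate buffer with 100 nM [3H]dopamine or [3H]serotonin ± test compound. Stopped on ice, rapidly filtered, counted by scintillation. Specific uptake defined with cocaine 1 μM (DAT) or citalopram 1 μM (SERT). Protein by BCA; n = 3.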

[25] = biological target: Adrenergic α2A (Homo sapiens, UniProt P08913); experiment: Lead Profiling Screen radioligand binding
[26] = biological target: Endothelin ETA (Homo sapiens, UniProt P25101); experiment: Lead Profiling Screen radioligand binding
[27] = biological target: Sertonin (5-Hydroxytrptamine) 5-HT3 (Homo sapiens, UniProt P46098); experiment: Lead Profiling Screen radioligand binding
[28] = biological target: DAT (Mus musculus, UniProt Q61327); experiment: dopamine uptake in mouse forebrain synaptosomes; format: biochemical; conditions: 5 μM ML352
Sequence of DAT (Q61327 whole entry): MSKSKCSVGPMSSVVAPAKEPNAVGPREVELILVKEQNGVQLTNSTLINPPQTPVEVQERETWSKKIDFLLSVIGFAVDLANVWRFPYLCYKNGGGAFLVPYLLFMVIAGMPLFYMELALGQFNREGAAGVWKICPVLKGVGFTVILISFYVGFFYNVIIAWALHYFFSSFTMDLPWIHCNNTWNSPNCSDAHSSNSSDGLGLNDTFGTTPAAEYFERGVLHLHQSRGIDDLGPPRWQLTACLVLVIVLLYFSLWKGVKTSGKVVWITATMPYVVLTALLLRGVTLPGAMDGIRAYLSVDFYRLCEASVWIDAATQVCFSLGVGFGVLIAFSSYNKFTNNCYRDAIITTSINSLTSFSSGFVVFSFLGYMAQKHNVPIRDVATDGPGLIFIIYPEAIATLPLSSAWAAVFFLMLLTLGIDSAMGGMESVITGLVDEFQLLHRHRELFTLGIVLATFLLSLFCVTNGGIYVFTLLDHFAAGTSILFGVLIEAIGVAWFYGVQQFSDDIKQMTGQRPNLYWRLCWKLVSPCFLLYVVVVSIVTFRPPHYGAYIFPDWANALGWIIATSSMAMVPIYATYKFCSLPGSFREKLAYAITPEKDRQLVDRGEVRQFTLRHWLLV
Method in brief: as §1

[29] = tested on: Sodium Channel, Site 2; experiment: Lead Profiling Screen radioligand binding; conditions: 10 μM ML352
[30] = biological target: Histamine, H2 (Homo sapiens, UniProt P25021); experiment: Lead Profiling Screen radioligand binding
[31] = biological target: Transporter, Dopamine (DAT) (Homo sapiens, UniProt Q01959); experiment: Lead Profiling Screen radioligand binding
[32] = biological target: T1, WT hCHT (Homo sapiens, UniProt Q9GZV3); experiment: cell-surface biotinylation, CHT surface expression in WT hCHT HEK 293 cells; format: cell-based; conditions: 5 μM, 15 min incubation
T1 sequence (Q9GZV3 1-580): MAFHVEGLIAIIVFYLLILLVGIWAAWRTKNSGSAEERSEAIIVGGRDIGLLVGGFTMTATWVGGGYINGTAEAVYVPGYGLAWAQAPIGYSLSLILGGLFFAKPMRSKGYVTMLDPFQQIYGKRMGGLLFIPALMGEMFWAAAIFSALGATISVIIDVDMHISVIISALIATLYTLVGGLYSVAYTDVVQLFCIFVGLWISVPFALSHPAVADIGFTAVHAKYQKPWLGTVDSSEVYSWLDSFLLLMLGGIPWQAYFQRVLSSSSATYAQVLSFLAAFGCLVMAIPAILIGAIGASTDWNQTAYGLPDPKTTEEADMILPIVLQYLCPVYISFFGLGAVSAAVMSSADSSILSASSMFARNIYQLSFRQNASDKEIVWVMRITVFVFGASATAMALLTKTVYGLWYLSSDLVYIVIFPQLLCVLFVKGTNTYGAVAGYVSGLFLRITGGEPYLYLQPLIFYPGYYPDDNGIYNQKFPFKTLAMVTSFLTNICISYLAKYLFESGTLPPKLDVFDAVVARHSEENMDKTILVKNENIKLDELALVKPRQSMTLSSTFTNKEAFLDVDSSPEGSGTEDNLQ

[33] = biological target: dopamine transporter (DAT) (Homo sapiens, UniProt Q01959); experiment: [3H]DA uptake in HEK293 hDAT cells; format: cell-based; conditions: transfected HEK 293 cells
[34] = biological target: hCHT LV-AA (Homo sapiens, UniProt Q9GZV3, L531A/V532A); experiment: [3H]choline uptake in HEK 293 cells transfected with hCHT LV-AA; format: cell-based; conditions: ML352 at 200 or 800 nM in saturation choline transport assays
Sequence of hCHT LV-AA (Q9GZV3 whole entry L531A/V532A): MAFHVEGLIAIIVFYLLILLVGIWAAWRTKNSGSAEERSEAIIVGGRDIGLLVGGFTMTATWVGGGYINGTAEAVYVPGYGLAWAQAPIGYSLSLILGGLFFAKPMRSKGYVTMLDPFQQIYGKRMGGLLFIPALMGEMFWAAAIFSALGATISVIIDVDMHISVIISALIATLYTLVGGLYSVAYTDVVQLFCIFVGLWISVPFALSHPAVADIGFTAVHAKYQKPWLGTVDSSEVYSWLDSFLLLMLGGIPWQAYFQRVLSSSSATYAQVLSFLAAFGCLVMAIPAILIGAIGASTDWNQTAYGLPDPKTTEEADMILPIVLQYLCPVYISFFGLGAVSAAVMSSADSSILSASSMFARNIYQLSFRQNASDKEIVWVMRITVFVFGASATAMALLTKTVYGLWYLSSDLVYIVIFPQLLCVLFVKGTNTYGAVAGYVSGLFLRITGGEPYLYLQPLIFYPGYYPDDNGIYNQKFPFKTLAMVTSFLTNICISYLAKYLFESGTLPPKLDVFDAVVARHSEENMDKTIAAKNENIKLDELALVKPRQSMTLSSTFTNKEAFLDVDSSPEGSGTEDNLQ

**Q.** With `COc1ccc(C(=O)NCc2cc(C(C)C)no2)cc1OC1CCN(C)CC1` [ML352, N-((3-isopropylisoxazol-5-yl)methyl)-4-methoxy-3-((1-methylpiperidin-4-yl)oxy)benzamide] as the compound, how does the inhibition at 10 µM [1] read?
**A.** 7%

**Q.** What about the inhibition at 10 µM [2] of the same compound?
**A.** -5%

**Q.** And the “% inhibition” value [3]?
**A.** 9%

**Q.** What about the inhibition at 10 µM [4] of the same compound?
**A.** 5%

**Q.** What about the “% inhibition” value [5] of the same compound?
**A.** 16%

**Q.** And the inhibition at 10 µM [6]?
**A.** 7%

**Q.** And the “effect on [3H]choline accumulation in nontransfected HEK 293 cells” value [7]?
**A.** < 20%

**Q.** And the inhibition at 10 µM [8]?
**A.** -3%

**Q.** What about the inhibition at 10 µM [9] of the same compound?
**A.** -2%

**Q.** What about the “inhibitory activity at NET” value [10] of the same compound?
**A.** lack of inhibitory activity

**Q.** And the Kp at […] [11]?
**A.** 0.2

**Q.** And the inhibition at 10 µM [12]?
**A.** -3%

**Q.** And the “% inhibition” value [13]?
**A.** 4%

**Q.** And the “% inhibition” value [14]?
**A.** 4%

**Q.** And the “% inhibition” value [15]?
**A.** 1%

**Q.** What about the inhibition at 10 µM [16] of the same compound?
**A.** -1%

**Q.** And the inhibition at 10 µM [17]?
**A.** 12%

**Q.** What about the inhibition at 10 µM [18] of the same compound?
**A.** 24%

**Q.** And the inhibition at 10 µM [19]?
**A.** 0%

**Q.** And the IC50 [20]?
**A.** > 30 µM

**Q.** And the inhibition at 10 µM [21]?
**A.** 4%

**Q.** What about the inhibition at 10 µM [22] of the same compound?
**A.** 4%

**Q.** And the “% inhibition” value [23]?
**A.** 1%

**Q.** What about the “inhibition of SERT” value [24] of the same compound?
**A.** fails to inhibit

**Q.** What about the inhibition at 10 µM [25] of the same compound?
**A.** 43%

**Q.** And the inhibition at 10 µM [26]?
**A.** -3%

**Q.** And the inhibition at 10 µM [27]?
**A.** 2%

**Q.** What about the “inhibition of DAT” value [28] of the same compound?
**A.** fails to inhibit

**Q.** What about the “% inhibition” value [29] of the same compound?
**A.** 20%

**Q.** What about the inhibition at 10 µM [30] of the same compound?
**A.** 20%

**Q.** What about the inhibition at 10 µM [31] of the same compound?
**A.** 4%

**Q.** What about the “increase in steady-state hCHT surface expression” value [32] of the same compound?
**A.** 43.4 ± 4.7 % of control

**Q.** What about the “inhibitory activity at DAT” value [33] of the same compound?
**A.** lack of inhibitory activity

**Q.** And the “mode of choline uptake inhibition” value [34]?
**A.** noncompetitively inhibits
